Bioassay records (PubChem BioAssay)
HSF1 inhib – HSF1 inhibition | NIH3T3-HGL HSE-luciferase, MG132-induced, luminescence 8 h; hits give low values | activity change, negative = inhibition, % at 7.5 µM (by protocol) | 300,000 compounds, 0.77% hits | AID 2098;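 active = more than half of replicate wells show activity change below -50%, luminescence cut by over half; inconclusive = some wells, but at most half, below -50%; inactive = no replicate well below -50%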;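 note: luciferase reports HSF-1 transcriptional activity via heat shock element; 0% = median of DMSO wells and -100% = zero luminescence signal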
HSF1 activator – increases HSF-1 driven luciferase reporter signal | activation, % at 9 µM | NIH3T3-HGL HSF-1 luciferase reporter, MG132, 8 h; 100% = twice DMSO control signal | 300,000 compounds, 1.7% hits;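 active = mean replicate activation of at least 50% with a set share of replicates each reaching 50%; inconclusive = only one of those two conditions met; inactive = mean below 50% and too few replicates reaching it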;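 note: 0% = median of the neutral control wells and 100% = twice that signal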
Lipid droplet – modulators of hepatic lipid droplet formation. AML12 mouse hepatocytes, oleate lipid droplets, BODIPY imaging. inhibition, % at 6.5 µM. 240,000 compounds, 0.4% hits. AID 1656;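 active = lipid droplet intensity inhibited by at least 50%, with more than 500 cells counted; inconclusive = wells with under 300 cells, treated as cytotoxic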
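Material: mouse AML12 hepatocyte cell line, fixed after treatment; Timing: compound with oleate, overnight; Technique: high-content imaging of BODIPY-stained droplets and DAPI nuclei; Probe or stimulus: oleate, 100 µM final; Dosing: compound at 6.5 µM only.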
HSP90 inh – inhibitors of HSP90 luciferase refolding in rabbit reticulocyte lysate; 290,000 compounds, 0.91% hits; luciferase refolding luminescence, 3 h; inhibition, % at 5.6 µM;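 active = inhibition above the screen-wide mean plus 3 SD, computed separately per campaign, cut at about 16% in these data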;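 note: 0% = DMSO wells and 100% = 60 µM geldanamycin wells; inhibitors lower the luminescence because luciferase stays unfolded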
NS3 helicase inh – blocks Hepatitis C virus NS3 helicase unwinding; 290,000 compounds, 0.56% hits; NS3 helicase DNA unwinding, Cy5 molecular beacon fluorescence; inhibition, % at 10.9 µM; AID 1800;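 active = inhibition above the mean of all tested compounds plus 3 SD, set per campaign, cut at about 35% in these data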;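 note: 0% = DMSO wells and 100% = thioflavine S control wells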
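Material: hepatitis C virus NS3 helicase domain fragment enzyme; measured by: Cy5 fluorescence, 0 and 60 min reads; control set: DMSO and thioflavine S; incubation: 60 min unwinding reaction at 25 °C after ATP addition; read-out basis: % inhibition from 60/0 min fluorescence ratio, DMSO 0%, thioflavine S 100%; repeats: singlicate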
HSP90 inh confirm – HSP90 inhibition, confirmation assay; shares compounds with HSP90 inh; rabbit reticulocyte lysate, luciferase refolding luminescence, 3 h; inhibition, % at 5.9 µM; 2,300 compounds, 64% hits; AID 1846; in the data active = inhibition above about 18%;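 note: 0% = vehicle wells and 100% = reference inhibitor wells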
FLuc counter – counter-screen for HSP90 inhibitors: inhibitors of firefly luciferase; 2,300 compounds, 48% hits; inhibition, % at 5.9 µM; purified native firefly luciferase, luminescence; AID 1847; shares compounds with HSP90 inh;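 active = inhibition above the mean inhibition of all tested sample wells plus 3 SD, cut at about 10% in these data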;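 note: 0% = DMSO with luciferase and 100% = wells lacking luciferase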
Target sequence (P08659 whole entry, looked up): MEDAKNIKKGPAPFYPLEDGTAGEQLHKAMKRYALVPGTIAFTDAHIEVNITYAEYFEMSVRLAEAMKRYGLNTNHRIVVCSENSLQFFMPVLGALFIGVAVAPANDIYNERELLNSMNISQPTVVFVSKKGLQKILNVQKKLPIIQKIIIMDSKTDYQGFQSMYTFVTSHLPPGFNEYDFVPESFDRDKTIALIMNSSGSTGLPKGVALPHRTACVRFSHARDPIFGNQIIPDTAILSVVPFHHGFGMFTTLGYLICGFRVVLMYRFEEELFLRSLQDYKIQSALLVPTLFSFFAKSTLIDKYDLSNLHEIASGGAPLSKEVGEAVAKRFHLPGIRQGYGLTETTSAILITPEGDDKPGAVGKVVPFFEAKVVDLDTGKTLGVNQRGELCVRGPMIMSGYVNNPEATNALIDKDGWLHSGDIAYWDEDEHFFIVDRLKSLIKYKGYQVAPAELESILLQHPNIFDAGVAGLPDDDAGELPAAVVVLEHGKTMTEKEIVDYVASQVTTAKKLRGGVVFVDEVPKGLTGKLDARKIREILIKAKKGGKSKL
Numbers without * were called inactive; ? = inconclusive; · = not tested or not shown. Compounds with a hit are over-represented: about 3.8% of the library has one in this group of screens.

SMILES	HSF1 inhib	HSF1 activator	Lipid droplet	HSP90 inh	NS3 helicase inh	HSP90 inh confirm	FLuc counter
Cc1nc2cc(NC(=O)Nc3ccccc3Cl)ccc2n1C	-7	16	3	32*	-5	59*	38*
O=C(Nc1ccc2[nH]ccc2c1)c1ccc(F)cc1	14	34	0	53*	3	64*	46*
Cc1ccc(C)c(Nc2nc(N)c3ccccc3n2)c1	-15	-26	-9	17*	-3	23*	1
Cc1cc(C(=O)COC(=O)c2ccncc2)c(C)n1Cc1ccco1	-44	-46	-12	26*	9	41*	75*
COc1ccc(-c2cc(=O)c3c(O)c(OC)c(O)cc3o2)cc1	19	23	-3	20*	3	46*	41*
COC(CNC(=O)Cn1nc(Cc2ccncc2)c2ccccc2c1=O)OC	-4	24	11	-4	23	·	·
CSc1nsc(SCC(=O)Nc2ccccc2C(=O)O)n1	-13	-29	-14	-2	12	·	·
O=C(/C=C\Nc1ccccn1)c1ccc(Cl)cc1	·	·	·	39*	-5	80*	73*
Cc1ccccc1CCNC(=O)C1CCC(=O)N(CCc2cccc(F)c2)C1 (centres undefined)	-2	6	0	3	-3	·	·
O=[N+]([O-])c1ccc(S(=O)(=O)N2CCN=C2SCc2ccc(F)cc2)cc1	1	0	4	35*	2	70*	-4
Cc1ccc(C(C)NC(=O)Cc2cccs2)c(C)c1 (centres undefined)	-3	-16	18	30*	6	-10	-11
CCN(CC(=O)Nc1c(F)cccc1F)C(=O)C1=COCCO1	-3	8	·	·	·	·	·
CC1(C(=O)N2CCN(Cc3ccccc3Cl)CC2)CC1(Cl)Cl (centres undefined)	11	7	-2	19*	-2	-6	-16
O=C(Oc1ccc(C(=S)N2CCOCC2)cc1)c1cccc(Cl)c1	-3	-5	-7	5	-5	·	·
C/C(=N\Nc1nc2ccccc2s1)c1cccs1	1	26	6	-4	-6	·	·
CC1CCCC(C)N1C(=O)COC(=O)CCC1CCCC1 (centres undefined)	-1	6	3	-3	-2	·	·
Cc1nc2scc(C)n2c(=O)c1S(=O)(=O)NCc1ccc(F)cc1	4	18	-2	-3	12	·	·
Cc1ccccc1Cn1nnc(-c2ccc(C(=O)O)cc2)n1	-4	-1	10	1	-6	·	·
c1ccc2c(c1)[nH]c1c(NCC3CCCO3)ncnc12 (centres undefined)	-6	-3	·	32*	1	-7	-11
Cc1ccc(-c2onc3ccc(Br)cc23)cc1	0	11	9	4	2	·	·
CN(C)C(=O)CCc1nc(-c2ccc(C(C)(C)C)cc2)no1	5	28	·	20*	4	27*	0
O=C(Nc1nc2ccccc2s1)c1ccc(OCC2CCCO2)cc1 (centres undefined)	5	13	52*	19*	-11	39*	33*
COc1ccccc1C(=O)Nc1nc2ccccc2[nH]1	-83*	-86	-6	98*	1	97*	92*
O=c1[nH]c(Nc2ccccc2)cc2ccccc12	1	6	·	17*	2	25*	-1
c1ccc(-c2cn3c(n2)-c2ccccc2C3)cc1	4	16	-12	18*	2	51*	42*
SMILES	HSF1 inhib	HSF1 activator	Lipid droplet	HSP90 inh	NS3 helicase inh	HSP90 inh confirm	FLuc counter
CC(C)NC(=O)N1CCN(c2ccncc2S(=O)(=O)N2CCOCC2)CC1	-7	-10	·	0	1	·	·
Nc1c(C(=O)Nc2ccc3c(c2)OCCO3)nnn1Cc1cccc(Br)c1	12	26	·	·	·	·	·
CCCOc1cccc(C(=O)Nc2ccc3c(c2)OCCO3)c1	25	39	2	21*	2	40*	25*
O=C(O)c1ccc2c3n(nc2c1)-c1ccc(Cl)cc1CO3	36	16	-2	84*	6	75*	27*
CCOC(=O)c1sc(NC(=O)c2ccc(OC)cc2)nc1C	11	1	28	18*	0	28*	-6
COc1ccc(/C=N/N=C2/NC(=O)CC(C(=O)O)S2)cc1 (centres undefined)	4	-4	-8	23*	-8	36*	-15
Cc1cc(C)n(CC(=O)NC2C(=O)N3C(C(=O)O)=C(CSc4nnc(C)s4)CSC23)n1 (centres undefined)	-1	9	4	-4	6	·	·
CCCC1(c2ccccc2)NC(=O)N(CC(=O)NCc2ccc(C)cc2)C1=O (centres undefined)	11	-15	23	2	4	·	·
Cn1nc(C(=O)NCCCN2CCCCC2)c2c1-c1ccccc1SC2	-2	5	-39	2	-16	·	·
CCOC(=O)CS(=O)(=O)c1nc(-c2ccc(F)cc2)cc(C(F)(F)F)n1	59	88*	-9	53*	4	-2	-5
Cc1cccc(N=C2NN=C(c3c(C)[nH]c4ccccc34)CS2)c1	-7	33	-1	-2	-2	·	·
c1ccc(-n2cnc3cc(NCc4ccccn4)ccc32)cc1	-36	-46	6	18*	-20	18*	3
Cc1c(C(=O)O)cccc1-c1ccc(/C=C2/NC(=O)N(c3ccccc3)C2=O)o1	4	-5	11	33*	11	28*	-20
O=C(O)c1cccc(-c2nnn(Cc3ccccc3Cl)n2)c1	-21	-19	41	59*	21	77*	81*
O=C(NCc1ccccc1)C(=O)Nc1cccc(C(=O)O)c1	-43	-46	3	42*	-2	71*	73*
Cc1ccsc1/C=N\NC(=O)c1n[nH]c2c1CCC2	-17	-8	-2	20*	1	48*	43*
CCN(C=NC1=NN(c2cccc(C(F)(F)F)c2)CC1)CC	5	23	-6	22*	10	-1	-11
N=c1c2c(-c3ccccc3)c(-c3ccccc3)n(Cc3ccco3)c2ncn1CCCn1ccnc1	6	3	-51	2	-78	·	·
Cc1ccc(CSc2nc3ccncc3[nH]2)cc1	-11	-24	·	63*	-7	80*	69*
COCCN(CCOC)C(=O)c1ccc(SCc2ccc(C)cc2)c([N+](=O)[O-])c1	11	0	-7	-1	-6	·	·
Cc1nn(C(C)C)c(C)c1CN1CCN(Cc2ccsc2)C(CCO)C1 (centres undefined)	-3	-15	-46	3	-5	·	·
Cn1c(CC(=O)Nc2ccccc2F)nnc1SCC(=O)Nc1nccs1	-5	9	-12	5	-7	·	·
CCOc1ccc(N=C2NC(=O)SC2CC(=O)OC)cc1 (centres undefined)	-3	0	10	3	3	·	·
Cc1ccc2nc(-c3cccc(N)c3)oc2c1	12	40	0	23*	9	67*	64*
